Data on 3 compounds can be found in ChEMBL document CHEMBL5252633, “Quinazolinone-1,2,3-triazole-acetamide conjugates as potent α-glucosidase inhibitors: synthesis, enzyme inhibition, kinetic analysis, and molecular docking study” (RSC Med Chem, 2023).

pIC50: −log10 of the molar value. Activity calls are given as the source filed them. The calls are words filed in the database; no cut-off is given here.

Test [1] concerns the target T1, Pancreatic triacylglycerol lipase (Homo sapiens, UniProt P16233).
T1 sequence (P16233 whole entry): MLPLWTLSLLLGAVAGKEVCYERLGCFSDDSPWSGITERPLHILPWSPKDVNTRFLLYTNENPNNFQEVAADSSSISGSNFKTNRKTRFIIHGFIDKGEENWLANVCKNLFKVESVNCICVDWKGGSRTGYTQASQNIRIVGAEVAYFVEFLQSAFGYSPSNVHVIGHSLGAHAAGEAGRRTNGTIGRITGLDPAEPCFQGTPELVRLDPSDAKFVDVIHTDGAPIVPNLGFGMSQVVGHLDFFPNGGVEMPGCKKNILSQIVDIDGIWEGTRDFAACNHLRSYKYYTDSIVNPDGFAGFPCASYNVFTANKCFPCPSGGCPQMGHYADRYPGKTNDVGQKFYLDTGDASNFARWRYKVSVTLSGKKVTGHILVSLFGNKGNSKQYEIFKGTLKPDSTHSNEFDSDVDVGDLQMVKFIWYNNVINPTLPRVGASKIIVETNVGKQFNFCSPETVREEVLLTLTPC
Put plainly: Inhibition of pancreatic lipase (unknown origin).

Test [2] deals with Maltase-glucoamylase (Homo sapiens) (UniProt O43451). The test is described as follows: Inhibition of alpha-glucosidase (unknown origin) assessed as change in Vmax using p-nitrophenyl-alpha D-glucopyranoside as substrate by Lineweaver-Burk plot analysis. The method, boiled down: (§1)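 Initial rates were measured with p-nitrophenyl α-D-glucopyranoside at 1–16 mM and inhibitor at 0, 1.2, 2.4 and 4.8 μM. Lineweaver–Burk plots (1/V against 1/[S]) at each inhibitor level gave Km and Vmax. Ki was estimated from a plot of Km against inhibitor concentration.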

The target is the same in test [3]. The test is described as follows: Inhibition of alpha-glucosidase (unknown origin) assessed as increase in Km using p-nitrophenyl-alpha D-glucopyranoside as substrate by Lineweaver-Burk plot analysis. The method, boiled down:
as §1

The target of test [4] is T2, Alpha-glucosidase (Saccharomyces cerevisiae S288c, UniProt P53341+P38158+P07265). Put plainly: Inhibition of Saccharomyces cerevisiae alpha-glucosidase assessed as inhibition constant using p-nitrophenyl-alpha D-glucopyranoside as substrate preincubated for 15 mins followed by substrate addition and measured after 20 mins by Lineweaver-burk plot analysis. The format is protein assay.

In test [5] the target is T2, Alpha-glucosidase. The test is described as follows: Inhibition of Saccharomyces cerevisiae alpha-glucosidase using p-nitrophenyl-alpha D-glucopyranoside as substrate preincubated for 15 mins followed by substrate addition and measured after 20 mins by spectrophotometer assay. In kind it is protein assay.

Chain of Maltase-glucoamylase (Homo sapiens) (O43451 whole entry, looked up): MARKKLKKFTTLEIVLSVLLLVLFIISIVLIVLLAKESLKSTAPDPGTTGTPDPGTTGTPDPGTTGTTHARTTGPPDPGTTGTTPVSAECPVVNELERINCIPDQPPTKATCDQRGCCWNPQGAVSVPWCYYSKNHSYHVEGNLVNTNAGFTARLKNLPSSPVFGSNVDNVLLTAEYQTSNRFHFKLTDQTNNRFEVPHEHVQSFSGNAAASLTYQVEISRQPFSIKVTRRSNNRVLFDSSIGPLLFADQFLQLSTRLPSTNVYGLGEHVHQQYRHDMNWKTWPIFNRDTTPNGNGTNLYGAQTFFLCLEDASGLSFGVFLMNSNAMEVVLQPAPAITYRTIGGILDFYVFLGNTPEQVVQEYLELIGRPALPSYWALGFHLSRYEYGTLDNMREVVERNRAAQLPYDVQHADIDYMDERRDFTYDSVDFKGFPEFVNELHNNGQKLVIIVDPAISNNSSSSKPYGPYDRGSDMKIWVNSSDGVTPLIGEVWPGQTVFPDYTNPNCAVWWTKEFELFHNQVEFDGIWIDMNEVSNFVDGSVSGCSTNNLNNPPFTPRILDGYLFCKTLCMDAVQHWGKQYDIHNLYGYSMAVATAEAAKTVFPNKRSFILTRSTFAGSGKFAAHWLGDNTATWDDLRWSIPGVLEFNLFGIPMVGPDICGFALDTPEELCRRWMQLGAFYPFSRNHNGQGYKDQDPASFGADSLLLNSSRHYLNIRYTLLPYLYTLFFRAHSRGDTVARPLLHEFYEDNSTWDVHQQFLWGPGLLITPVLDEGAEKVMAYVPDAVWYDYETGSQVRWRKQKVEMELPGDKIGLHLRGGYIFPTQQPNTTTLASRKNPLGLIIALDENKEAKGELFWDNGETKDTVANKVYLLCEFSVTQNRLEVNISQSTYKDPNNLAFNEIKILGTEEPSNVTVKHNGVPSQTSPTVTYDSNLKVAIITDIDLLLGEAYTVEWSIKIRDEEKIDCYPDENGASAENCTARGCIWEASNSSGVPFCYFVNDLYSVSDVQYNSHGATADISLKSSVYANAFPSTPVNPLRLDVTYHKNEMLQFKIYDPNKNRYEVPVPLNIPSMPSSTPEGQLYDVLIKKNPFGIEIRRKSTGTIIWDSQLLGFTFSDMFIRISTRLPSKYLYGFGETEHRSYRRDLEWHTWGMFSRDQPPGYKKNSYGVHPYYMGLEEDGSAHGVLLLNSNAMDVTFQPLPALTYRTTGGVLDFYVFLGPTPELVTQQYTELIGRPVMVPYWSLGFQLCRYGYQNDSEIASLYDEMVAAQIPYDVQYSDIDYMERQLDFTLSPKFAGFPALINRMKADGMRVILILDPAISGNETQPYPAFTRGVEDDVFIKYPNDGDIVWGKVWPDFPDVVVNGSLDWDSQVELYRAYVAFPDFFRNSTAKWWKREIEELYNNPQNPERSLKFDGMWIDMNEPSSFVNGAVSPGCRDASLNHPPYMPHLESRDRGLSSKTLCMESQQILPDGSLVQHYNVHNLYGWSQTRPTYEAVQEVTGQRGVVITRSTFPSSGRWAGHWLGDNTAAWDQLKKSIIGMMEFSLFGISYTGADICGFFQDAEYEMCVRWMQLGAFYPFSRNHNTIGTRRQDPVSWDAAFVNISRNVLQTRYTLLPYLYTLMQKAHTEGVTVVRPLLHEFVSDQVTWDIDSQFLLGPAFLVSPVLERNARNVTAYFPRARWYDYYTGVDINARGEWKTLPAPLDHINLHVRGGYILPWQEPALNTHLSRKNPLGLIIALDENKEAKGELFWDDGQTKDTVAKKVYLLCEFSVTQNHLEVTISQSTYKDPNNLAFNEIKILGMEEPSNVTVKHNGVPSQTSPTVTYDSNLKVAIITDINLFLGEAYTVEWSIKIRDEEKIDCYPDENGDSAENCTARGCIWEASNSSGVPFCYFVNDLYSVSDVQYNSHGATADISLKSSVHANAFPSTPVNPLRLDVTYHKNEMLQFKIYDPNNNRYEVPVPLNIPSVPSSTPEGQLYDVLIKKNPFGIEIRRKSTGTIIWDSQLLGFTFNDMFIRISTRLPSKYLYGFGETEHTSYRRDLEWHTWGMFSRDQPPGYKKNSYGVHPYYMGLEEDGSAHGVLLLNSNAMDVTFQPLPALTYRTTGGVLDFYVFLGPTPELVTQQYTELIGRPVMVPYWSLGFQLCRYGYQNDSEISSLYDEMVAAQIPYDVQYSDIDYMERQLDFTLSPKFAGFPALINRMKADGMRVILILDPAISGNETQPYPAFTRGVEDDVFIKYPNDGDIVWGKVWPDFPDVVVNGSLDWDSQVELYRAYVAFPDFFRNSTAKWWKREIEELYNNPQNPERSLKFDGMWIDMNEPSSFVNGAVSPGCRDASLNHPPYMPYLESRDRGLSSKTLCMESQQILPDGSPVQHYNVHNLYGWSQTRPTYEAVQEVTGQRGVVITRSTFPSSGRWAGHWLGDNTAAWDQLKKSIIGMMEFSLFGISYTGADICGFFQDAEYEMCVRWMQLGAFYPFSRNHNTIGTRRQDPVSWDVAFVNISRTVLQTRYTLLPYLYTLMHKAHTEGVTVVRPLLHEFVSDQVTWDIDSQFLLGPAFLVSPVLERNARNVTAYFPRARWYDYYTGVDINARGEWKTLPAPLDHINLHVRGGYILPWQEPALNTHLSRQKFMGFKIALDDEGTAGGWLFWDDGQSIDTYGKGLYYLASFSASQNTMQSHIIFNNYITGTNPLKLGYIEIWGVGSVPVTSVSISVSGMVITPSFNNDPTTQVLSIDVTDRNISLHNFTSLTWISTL

For orientation: pIC50 means −log10 of the IC50, conventionally taken in molar units. In turn, `O=C(Cn1c(Cc2ccc(Br)cc2)nc2ccccc2c1=O)NNC(=O)c1cc2ccccc2oc1=O` had a pIC50 in test [1] of 5.55.
Take `Cc1ccc(NC(=O)Cn2cc(COc3ccc(C4Nc5ccccc5C(=O)N4Nc4ccccc4)cc3)nn2)c(C)c1` (stereo not given): the inhibition entry in test [2] is “inactive”. Moreover, in test [3], the inhibition entry is “Active”.
The term Ki denotes the equilibrium dissociation constant of an inhibitor or competing ligand from its target. Broadly, the IC50 is the concentration that inhibits the measured activity by half. A higher IC50 goes with weaker potency in that assay. As for `O=C(Cn1c(-c2ccc(Cl)cc2)nc2ccccc2c1=O)N/N=C\c1cn(-c2ccccc2)nc1-c1ccc(Br)cc1`, the Ki on Alpha-glucosidase [4] amounted to 56 µM. The compound also came in with an IC50 at Alpha-glucosidase [5] of 60.5 µM.
